{"data": "Results pooled from the literature", "target": "D(2) dopamine receptor (DRD2, Homo sapiens, UniProt P14416)", "concentration": "10 µM", "note": "Each line is one published result; the experiments were not run side by side."}
{"Structure (SMILES)": "O=c1oc2cc(OCC(O)CN3CCN(c4ccc(F)cc4)CC3)ccc2c2c1CCC2 (centres unmarked)", "effect on": "enzyme activity", "mode": "inhibitor", "inhibition": "40.8%"}
{"Structure (SMILES)": "CCN(CC)c1ccc(C2Nc3ccc(C(=O)c4ccccc4)cc3NC3=C2C(=O)CC(C)(C)C3)cc1 (centres unmarked)", "effect on": "ligand displacement", "method": "radioligand", "inhibition": "99%"}
{"Structure (SMILES)": "Cc1ncccc1OC[C@@H]1CN(CCN2CCc3ccccc32)CCO1", "effect on": "ligand displacement", "method": "radioligand", "inhibition": "15.2%"}
{"Structure (SMILES)": "O=C1NC(c2ccccn2)Sc2ccccc21 (centres unmarked)", "effect on": "ligand displacement", "inhibition": "-3.91%"}
{"Structure (SMILES)": "O=C1C2CCCN2C(=O)N1CCCCN1CCN(c2ccccc2)CC1 (centres unmarked)", "effect on": "enzyme activity", "mode": "inhibitor", "inhibition": "48.3%"}
{"Structure (SMILES)": "Cc1noc([C@H]2C[C@@H](c3ccc(C(F)(F)F)cc3)CN(C(=O)N3CCS(=O)(=O)C3)C2)n1", "effect on": "ligand displacement", "inhibition": "-0.15%"}
{"Structure (SMILES)": "O=C1c2ccccc2CCCN1CCCCN1CCN(c2ccccn2)CC1", "effect on": "ligand displacement", "method": "radioligand", "inhibition": "93%"}
{"Structure (SMILES)": "CCC(F)(F)c1cc(N2CCC(S(C)(=O)=O)CC2)nc2sc(C(N)=O)c(N)c12", "effect on": "ligand displacement", "inhibition": "69.8%"}
{"Structure (SMILES)": "CCCNc1nc2ccccc2n1Cc1ccc(Cl)cc1", "effect on": "ligand displacement", "inhibition": "1.09%"}
{"Structure (SMILES)": "CN(C)C(=O)Cn1cc(-c2nc(C3(c4ccc(-c5cnc(N)nc5)cc4)CC3)no2)cn1", "effect on": "cell-free assay", "inhibition": "16.1%"}
{"Structure (SMILES)": "COc1cccc(N2CCN(C3CC(=O)N(c4cccc(OC)c4)C3=O)CC2)c1 (centres unmarked)", "effect on": "enzyme activity", "mode": "inhibitor", "inhibition": "8.6%"}
{"Structure (SMILES)": "COc1ccc2c(c1)C(=O)N(CCN1CCN(c3ccccc3OC)CC1)C2", "effect on": "ligand displacement", "method": "radioligand", "inhibition": "66.6%"}
{"Structure (SMILES)": "COc1ccccc1N1CCN(CCCCN2C(=O)C3CCCCN3C2=O)CC1 (centres unmarked)", "effect on": "enzyme activity", "mode": "inhibitor", "inhibition": "72.6%"}
{"Structure (SMILES)": "NS(=O)(=O)c1cc(NC(=O)Cc2ccccc2)ccc1Oc1cccc(Cl)c1", "effect on": "ligand displacement", "inhibition": "-7.81%"}
{"Structure (SMILES)": "O=C(CN1CCO[C@@H](COc2cccnc2)C1)N1CCc2ccccc21", "effect on": "ligand displacement", "method": "radioligand", "inhibition": "5.5%"}
{"Structure (SMILES)": "Cc1c(C(=O)O)cc(-c2ccc(C3CCNCC3)cc2)c2ccc(-c3ccc(C(F)(F)F)cc3)cc12", "effect on": "cell-free assay", "inhibition": "-14.4%"}
{"Structure (SMILES)": "COc1ccc(CCN2C(=O)CC(N3CCN(c4ccc(Cl)cc4)CC3)C2=O)cc1OC (centres unmarked)", "effect on": "enzyme activity", "mode": "inhibitor", "inhibition": "11.9%"}
{"Structure (SMILES)": "c1cncc(OC[C@H]2CN(CCN3CCc4ccccc43)CCO2)c1", "effect on": "ligand displacement", "method": "radioligand", "inhibition": "36.3%"}
{"Structure (SMILES)": "COc1ccc(S(N)(=O)=O)cc1C(=O)NCCCN1CCN(c2ccccc2C)CC1", "effect on": "enzyme activity", "mode": "inhibitor", "inhibition": "45.1%"}
{"Structure (SMILES)": "Clc1cccc(OC[C@H]2CN(CCN3CCc4ccccc43)CCO2)c1", "effect on": "ligand displacement", "method": "radioligand", "inhibition": "63.1%"}
